# Laboratory results as given in ChEMBL document CHEMBL2062515, “Synthesis and evaluation of novel radioligands for positron emission tomography imaging of metabotropic glutamate receptor subtype 1 (mGluR1) in rodent brain” (J Med Chem, 2012).
# Key:
# Striatum [1] = test: Drug uptake in Sprague-Dawley rat striatum at 17 MBq administered as bolus infusion by PET analysis in presence of JNJ16259685; format: ADME, organism-based; settings: in vivo, iv
# Mus musculus [2] = test: Biodistribution in mouse small intestine at 4.8 MBq/140 uL, iv after 60 mins by gamma counting; format: ADME, organism-based; settings: in vivo, 1 h
# Summary of the method: (§1)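 [¹¹C]radioligand in saline (4.8 MBq/140 μL, 40 pmol) injected via tail vein; four mice per time point killed by cervical dislocation at 1, 5, 15, 30, 60 min. Tissues (small intestine including contents) removed, counted in autogamma counter, decay-corrected, expressed as % injected dose per gram wet tissue; mean SE, n = 4.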
# Cerebellum [3] = test: Drug uptake in Sprague-Dawley rat cerebellum at 17 MBq administered as bolus infusion after 45 mins post injection by PET analysis relative to control in presence of N-[4-[6-(isopropylamino)pyrimidin-4-yl]-1,3-thiazol-2-yl]-4-methoxy-N-methylbenzamide; format: ADME, organism-based; settings: in vivo, iv, 0.75 h
# Muscle tissue [4] = test: Biodistribution in mouse muscle at 4.8 MBq/140 uL, iv after 1 min by gamma counting; format: ADME, organism-based; settings: in vivo
# Summary of the method: (§2)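 Mice received the radioligand in saline by tail vein (4.8 MBq/140 μL, 40 pmol). Four mice per time point were killed by cervical dislocation at 1, 5, 15, 30 and 60 min. Tissues were removed quickly and counted in an autogamma counter. Data are decay-corrected % injected dose per gram of wet tissue, mean ± SE, n = 4.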
# Mus musculus [5] = test: Biodistribution in mouse testis at 4.8 MBq/140 uL, iv after 15 mins by gamma counting; format: ADME, organism-based; settings: in vivo, 0.25 h; summary of the method: as §1
# Muscle tissue [6] = test: Biodistribution in mouse muscle at 4.8 MBq/140 uL, iv after 60 mins by gamma counting; format: ADME, organism-based; settings: in vivo, 1 h; summary of the method: as §1
# Kidney [7] = test: Biodistribution in mouse kidney at 4.8 MBq/140 uL, iv after 30 mins by gamma counting; format: ADME, organism-based; settings: in vivo, 0.5 h; summary of the method: as §2
# Brain [8] = test: Drug uptake in mGluR1 knockout mouse brain at 17 MBq, iv up to 60 mins by PET analysis; format: ADME, organism-based; settings: in vivo, 1 h
# Kidney [9] = test: Biodistribution in mouse kidney at 4.8 MBq/140 uL, iv after 60 mins by gamma counting; format: ADME, organism-based; settings: in vivo, 1 h; summary of the method: as §2
# Lung [10] = test: Biodistribution in mouse lung at 4.8 MBq/140 uL, iv after 60 mins by gamma counting; format: ADME, organism-based; settings: in vivo, 1 h; summary of the method: as §2
# Cerebellum [11] = test: Drug uptake in Sprague-Dawley rat cerebellum at 17 MBq administered as bolus infusion by PET analysis in presence of JNJ16259685; format: ADME, organism-based; settings: in vivo, iv
# Brain [12] = test: Biodistribution in mouse brain at 4.8 MBq/140 uL, iv after 30 mins by gamma counting; format: ADME, organism-based; settings: in vivo, 0.5 h; summary of the method: as §2
# Thalamus [13] = test: Drug uptake in Sprague-Dawley rat thalamus at 16 MBq administered as bolus infusion after 90 mins by PET analysis; format: ADME, organism-based; settings: in vivo, iv, 1.5 h
# Mus musculus [14] = test: Biodistribution in mouse small intestine at 4.8 MBq/140 uL, iv after 5 mins by gamma counting; format: ADME, organism-based; settings: in vivo; summary of the method: as §1
# Blood [15] = test: Biodistribution in mouse blood at 4.8 MBq/140 uL, iv after 30 mins by gamma counting; format: ADME, organism-based; settings: in vivo, 0.5 h; summary of the method: as §2
# Thalamus [16] = test: Drug uptake in wild type mouse thalamus at 17 MBq, iv up to 60 mins by PET analysis; format: ADME, organism-based; settings: in vivo, 1 h
# Mus musculus [17] = test: Biodistribution in mouse testis at 4.8 MBq/140 uL, iv after 30 mins by gamma counting; format: ADME, organism-based; settings: in vivo, 0.5 h; summary of the method: as §1
# Cerebellum [18] = test: Drug uptake in Sprague-Dawley rat cerebellum at 16 MBq administered as bolus infusion after 45 mins post injection by PET analysis; format: ADME, organism-based; settings: in vivo, iv, 0.75 h
# Kidney [19] = test: Biodistribution in mouse kidney at 4.8 MBq/140 uL, iv after 5 mins by gamma counting; format: ADME, organism-based; settings: in vivo; summary of the method: as §2
# Mus musculus [20] = test: Biodistribution in mouse testis at 4.8 MBq/140 uL, iv after 60 mins by gamma counting; format: ADME, organism-based; settings: in vivo, 1 h; summary of the method: as §1
# Spleen [21] = test: Biodistribution in mouse spleen at 4.8 MBq/140 uL, iv after 60 mins by gamma counting; format: ADME, organism-based; settings: in vivo, 1 h; summary of the method: as §1
# Spleen [22] = test: Biodistribution in mouse spleen at 4.8 MBq/140 uL, iv after 15 mins by gamma counting; format: ADME, organism-based; settings: in vivo, 0.25 h; summary of the method: as §1
# Cerebellum [23] = test: Drug uptake in wild type mouse cerebellum at 17 MBq, iv up to 60 mins by PET analysis; format: ADME, organism-based; settings: in vivo, 1 h
# Mus musculus [24] = test: Biodistribution in mouse small intestine at 4.8 MBq/140 uL, iv after 1 min by gamma counting; format: ADME, organism-based; settings: in vivo; summary of the method: as §1
# Liver [25] = test: Biodistribution in mouse liver at 4.8 MBq/140 uL, iv after 30 mins by gamma counting; format: ADME, organism-based; settings: in vivo, 0.5 h; summary of the method: as §2
# Striatum [26] = test: Drug uptake in Sprague-Dawley rat striatum at 16 MBq administered as bolus infusion after 45 mins by PET analysis; format: ADME, organism-based; settings: in vivo, iv, 0.75 h
# Mus musculus [27] = test: Biodistribution in mouse testis at 4.8 MBq/140 uL, iv after 5 mins by gamma counting; format: ADME, organism-based; settings: in vivo; summary of the method: as §1
# Brain [28] = test: Biodistribution in mouse brain at 4.8 MBq/140 uL, iv after 60 mins by gamma counting; format: ADME, organism-based; settings: in vivo, 1 h; summary of the method: as §2
# Blood [29] = test: Biodistribution in mouse blood at 4.8 MBq/140 uL, iv after 15 mins by gamma counting; format: ADME, organism-based; settings: in vivo, 0.25 h; summary of the method: as §2
# [30] = Ratio of drug uptake in striatum to pons of Sprague-Dawley rat at 16 MBq administered as bolus infusion; settings: in vivo, iv
# Thalamus [31] = test: Drug uptake in Sprague-Dawley rat thalamus at 17 MBq administered as bolus infusion by PET analysis in presence of JNJ16259685; format: ADME, organism-based; settings: in vivo, iv
# Kidney [32] = test: Biodistribution in mouse kidney at 4.8 MBq/140 uL, iv after 15 mins by gamma counting; format: ADME, organism-based; settings: in vivo, 0.25 h; summary of the method: as §2
# Striatum [33] = test: Drug uptake in Sprague-Dawley rat striatum at 16 MBq administered as bolus infusion after 90 mins by PET analysis; format: ADME, organism-based; settings: in vivo, iv, 1.5 h
# Kidney [34] = test: Biodistribution in mouse kidney at 4.8 MBq/140 uL, iv after 1 min by gamma counting; format: ADME, organism-based; settings: in vivo; summary of the method: as §2
# Plasma = test: Metabolic stability in Sprague-Dawley rat plasma assessed as compound remaining after 90 mins; format: ADME, cell-free; settings: 1.5 h
# Liver [35] = test: Biodistribution in mouse liver at 4.8 MBq/140 uL, iv after 1 min by gamma counting; format: ADME, organism-based; settings: in vivo; summary of the method: as §2
# Striatum [36] = test: Drug uptake in Sprague-Dawley rat striatum at 17 MBq administered as bolus infusion by PET analysis in presence of N-[4-[6-(isopropylamino)pyrimidin-4-yl]-1,3-thiazol-2-yl]-4-methoxy-N-methylbenzamide; format: ADME, organism-based; settings: in vivo, iv
# Mus musculus [37] = test: Biodistribution in mouse small intestine at 4.8 MBq/140 uL, iv after 15 mins by gamma counting; format: ADME, organism-based; settings: in vivo, 0.25 h; summary of the method: as §1
# Blood [38] = test: Biodistribution in mouse blood at 4.8 MBq/140 uL, iv after 1 min by gamma counting; format: ADME, organism-based; settings: in vivo; summary of the method: as §2
# Lung [39] = test: Biodistribution in mouse lung at 4.8 MBq/140 uL, iv after 1 min by gamma counting; format: ADME, organism-based; settings: in vivo; summary of the method: as §2
# Liver [40] = test: Biodistribution in mouse liver at 4.8 MBq/140 uL, iv after 60 mins by gamma counting; format: ADME, organism-based; settings: in vivo, 1 h; summary of the method: as §2
# Mus musculus [41] = test: Biodistribution in mouse testis at 4.8 MBq/140 uL, iv after 1 min by gamma counting; format: ADME, organism-based; settings: in vivo; summary of the method: as §1
# Lung [42] = test: Biodistribution in mouse lung at 4.8 MBq/140 uL, iv after 15 mins by gamma counting; format: ADME, organism-based; settings: in vivo, 0.25 h; summary of the method: as §2
# Blood [43] = test: Biodistribution in mouse blood at 4.8 MBq/140 uL, iv after 5 mins by gamma counting; format: ADME, organism-based; settings: in vivo; summary of the method: as §2
compound,measurement,setting,value
CC(C)Nc1cc(-c2csc(N(C)C(=O)c3ccc(O[11CH3])cc3)n2)ncn1,Drug uptake,Striatum [1],Not Active
same,Drug uptake,Mus musculus [2],3.97 % ID/g
same,Drug uptake,Cerebellum [3],Active
same,Drug uptake,Muscle tissue [4],2.04 % ID/g
same,Drug uptake,Mus musculus [5],0.54 % ID/g
same,Drug uptake,Muscle tissue [6],0.52 % ID/g
same,Drug uptake,Kidney [7],3.32 % ID/g
same,Drug uptake,Brain [8],Not Active
same,Drug uptake,Kidney [9],2.92 % ID/g
same,Drug uptake,Lung [10],1.57 % ID/g
same,Drug uptake,Cerebellum [11],Not Active
same,Drug uptake,Brain [12],2.38 % ID/g
same,Drug uptake,Thalamus [13],80%
same,Drug uptake,Mus musculus [14],4.55 % ID/g
same,Drug uptake,Blood [15],0.67 % ID/g
same,Drug uptake,Thalamus [16],Active
same,Drug uptake,Mus musculus [17],0.38 % ID/g
same,Drug uptake,Cerebellum [18],Active
same,Drug uptake,Kidney [19],5.64 % ID/g
same,Drug uptake,Mus musculus [20],0.33 % ID/g
same,Drug uptake,Spleen [21],2.36 % ID/g
same,Drug uptake,Spleen [22],1.98 % ID/g
same,Drug uptake,Cerebellum [23],Active
same,Drug uptake,Mus musculus [24],3.65 % ID/g
same,Drug uptake,Liver [25],4.68 % ID/g
same,Drug uptake,Striatum [26],Active
same,Drug uptake,Mus musculus [27],0.83 % ID/g
same,Drug uptake,Brain [28],1.85 % ID/g
same,Drug uptake,Blood [29],0.96 % ID/g
same,Ratio,[30],4.32
same,Drug uptake,Thalamus [31],Not Active
same,Drug uptake,Kidney [32],3.78 % ID/g
same,Drug uptake,Striatum [33],80%
same,Drug uptake,Kidney [34],8.67 % ID/g
same,Stability,Plasma,Unstable
same,Drug uptake,Liver [35],8.16 % ID/g
same,Drug uptake,Striatum [36],Not Active
same,Drug uptake,Mus musculus [37],4.98 % ID/g
same,Drug uptake,Blood [38],3.79 % ID/g
same,Drug uptake,Lung [39],5.17 % ID/g
same,Drug uptake,Liver [40],3.97 % ID/g
same,Drug uptake,Mus musculus [41],0.72 % ID/g
same,Drug uptake,Lung [42],1.91 % ID/g
same,Drug uptake,Blood [43],1.95 % ID/g
